# Assay results reported in ChEMBL document CHEMBL4017517, “Small Molecule Inhibitors Simultaneously Targeting Cancer Metabolism and Epigenetics: Discovery of Novel Nicotinamide Phosphoribosyltransferase (NAMPT) and Histone Deacetylase (HDAC) Dual Inhibitors” (J Med Chem, 2017).
# Active and inactive are the calls of the source. The rule behind the calls is not given here.
# What was measured:
# [1] = biological target: Nicotinamide phosphoribosyltransferase (Homo sapiens, UniProt P43490); experiment: Inhibition of human recombinant NAMPT using NAM as substrate preincubated for 5 mins followed by substrate addition measured after 15 mins by fluorescence assay
# Nicotinamide phosphoribosyltransferase, sequence (P43490 whole entry, the tested form may be a part): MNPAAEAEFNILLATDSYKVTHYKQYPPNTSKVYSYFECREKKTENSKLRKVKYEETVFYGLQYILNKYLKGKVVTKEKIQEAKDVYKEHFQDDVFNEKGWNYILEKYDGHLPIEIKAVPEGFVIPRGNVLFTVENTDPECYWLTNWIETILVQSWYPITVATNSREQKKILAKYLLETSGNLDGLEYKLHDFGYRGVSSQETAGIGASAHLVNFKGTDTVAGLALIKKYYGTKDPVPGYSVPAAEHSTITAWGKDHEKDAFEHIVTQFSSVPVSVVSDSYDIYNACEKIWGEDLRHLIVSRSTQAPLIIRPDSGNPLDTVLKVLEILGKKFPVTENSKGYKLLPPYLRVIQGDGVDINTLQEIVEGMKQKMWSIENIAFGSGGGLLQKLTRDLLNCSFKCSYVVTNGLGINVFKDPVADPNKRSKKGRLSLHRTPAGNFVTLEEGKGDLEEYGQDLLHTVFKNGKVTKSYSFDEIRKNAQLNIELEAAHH
# Histone deacetylase 1 = Histone deacetylase 1 (Homo sapiens, UniProt Q13547); experiment: Inhibition of human recombinant HDAC1 (1 to 482 residues) expressed in Baculovirus using Ac-Leu-Gly-Lys(Ac)-AMC as substrate preincubated for 5 mins followed by substrate addition measured after 30 mins by fluorescence assay
# Histone deacetylase 1, sequence (Q13547 whole entry, the tested form may be a part): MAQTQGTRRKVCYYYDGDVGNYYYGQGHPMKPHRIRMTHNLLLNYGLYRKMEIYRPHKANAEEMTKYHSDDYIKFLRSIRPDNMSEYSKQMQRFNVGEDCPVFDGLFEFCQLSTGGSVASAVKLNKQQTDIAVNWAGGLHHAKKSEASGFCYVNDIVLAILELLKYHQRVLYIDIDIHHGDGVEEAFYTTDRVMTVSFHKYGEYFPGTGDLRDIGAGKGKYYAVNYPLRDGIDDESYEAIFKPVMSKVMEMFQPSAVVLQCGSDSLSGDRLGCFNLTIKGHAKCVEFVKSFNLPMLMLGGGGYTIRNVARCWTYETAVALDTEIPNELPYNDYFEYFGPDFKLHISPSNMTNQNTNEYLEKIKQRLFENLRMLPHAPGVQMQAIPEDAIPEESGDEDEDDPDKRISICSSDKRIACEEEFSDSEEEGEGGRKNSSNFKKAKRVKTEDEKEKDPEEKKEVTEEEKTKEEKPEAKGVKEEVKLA
# HCT-116 [2] = experiment: cells; assay type: functional, cell-based; settings: Homo sapiens, HCT-116, 72 h
# MDA-MB-231 = experiment: cells; assay type: functional, cell-based; settings: Homo sapiens, MDA-MB-231, 72 h
# HepG2 = experiment: cells; assay type: functional, cell-based; settings: Homo sapiens, HepG2, 72 h
# [3] = Terminal half life in BALB/C nude mouse at 25 mg/kg, po; assay type: ADME, organism-based; settings: in vivo, read-out: beta t1/2 (converted)
# In short: (§1)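 Mice given a single oral dose of 25 mg/kg. Plasma pharmacokinetics sampled to obtain terminal half-life and Cmax.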
# [4] = Cmax in BALB/C nude mouse at 25 mg/kg, po; assay type: ADME, organism-based; design: dose 25 mg/kg, route oral; settings: in vivo; in short: as §1
# HCT-116 [5] = experiment: Antitumor activity against human HCT116 cells xenografted in BALB/C nude mouse assessed as tumor growth inhibition at 25 mg/kg, po administered as single dose for 14 consecutive days measured after 30 to 33 days post implantation; assay type: functional, organism-based
# In short: (§2)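 Male BALB/C nude mice (18–20 g) bearing subcutaneous HCT116 right-axilla tumors; treatment started at about 100–300 mm³. Five mice per treatment, eight controls. Dosed po 25 mg/kg/day for 14 consecutive days as suspension in 0.5% carboxymethyl cellulose; controls got vehicle. Tumor volume (1/2 × length × width²) and body weight recorded every 3 days. Sacrifice day 30–33 post-implant.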
# Mus musculus = experiment: Toxicity in BALB/C nude mouse xenografted with human HCT116 cells assessed as change in body weight at 25 mg/kg, po administered as single dose for 14 consecutive days measured during compound dosing; assay type: organism-based; settings: in vivo; in short: as §2
# HCT-116 [6] = experiment: Induction of apoptosis in human HCT116 cells assessed as early apoptotic cells at 5 uM after 72 hrs by Annexin V-FITC/propidium iodide staining-based flow cytometric analysis (reference value: 7.82%); assay type: functional
# In short: (§3)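 HCT116 cells seeded at 5×10^5 cells/mL in six-well plates, treated at 5 μM for 72 h alongside vehicle. Cells trypsinized, washed twice in cold PBS, and resuspended in 1× binding buffer. Stained with annexin V-FITC 15 min at room temperature, then PI 15 min in dark, then flow cytometry.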
# HCT-116 [7] = experiment: Induction of apoptosis in human HCT116 cells assessed as late apoptotic cells at 5 uM after 72 hrs by Annexin V-FITC/propidium iodide staining-based flow cytometric analysis (reference value: 3.33%); assay type: functional; in short: as §3
# HCT-116 [8] = experiment: Induction of apoptosis in human HCT116 cells assessed as necrotic cells at 5 uM after 72 hrs by Annexin V-FITC/propidium iodide staining-based flow cytometric analysis (reference value: 1.25%); assay type: functional; in short: as §3
# HCT-116 [9] = experiment: Antitumor activity against human HCT116 cells xenografted in BALB/C nude mouse assessed as tumor growth inhibition at 15 mg/kg, ip bid administered for 21 consecutive days measured after 30 to 33 days post implantation relative to control; assay type: functional; settings: HCT-116, ip, read-out: TGI
# In short: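 HCT116 cells implanted subcutaneously in right axilla of male BALB/C nude mice (18–20 g). Dosing began at tumor volume about 100–300 mm³; five mice per treatment, eight controls. Given ip bid for 21 consecutive days in 0.1% Tween 80 in normal saline, with vehicle controls. Caliper volume TV = 1/2 × a × b² measured every 3 days. Mice sacrificed day 30–33 post-implant; TGI calculated at end of treatment.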
Compound,IC50 [1],IC50 (Histone deacetylase 1),IC50 (HCT-116 [2]),IC50 (MDA-MB-231),IC50 (HepG2),half-life [3],Cmax [4],TGI (HCT-116 [5]),Activity (Mus musculus),Activity (HCT-116 [6]),Activity (HCT-116 [7]),Activity (HCT-116 [8]),inhibition in vivo at 15 mg/kg (HCT-116 [9])
Nc1ccccc1NC(=O)c1ccc(NC(=O)NCc2cccnc2)cc1,0.55 µM,0.22 µM,9.4 µM,> 100 µM,5.1 µM,,,,,,,,
Nc1ccccc1NC(=O)c1ccc(CNC(=O)c2ccn3ccnc3c2)cc1,> 2 µM,0.087 µM,1.8 µM,46 µM,5.5 µM,,,,,,,,
Nc1ccccc1NC(=O)c1ccc(CNC(=O)c2cc3ccncc3[nH]2)cc1,> 2 µM,0.071 µM,3.3 µM,41 µM,4.7 µM,,,,,,,,
Nc1ccccc1NC(=O)c1ccc(CNC(=O)c2ccc3cn[nH]c3c2)cc1,> 2 µM,0.24 µM,18 µM,98 µM,23 µM,,,,,,,,
Nc1ccccc1NC(=O)c1ccc(NC(=S)NCc2cccnc2)cc1,0.116 to 0.12 µM,1.6 µM,1 µM,,4.2 µM,1.8 h,2300 nM,Active,Non-Toxic,,,,
Nc1ccccc1NC(=O)c1ccc(NC(=O)/C=C/c2cccnc2)cc1,0.23 µM,0.62 µM,48 µM,> 100 µM,2.7 µM,,,,,,,,
Nc1ccccc1NC(=O)c1ccc(CNC(=O)c2ccc3cncn3c2)cc1,> 2 µM,0.093 µM,7.4 µM,54 µM,3.4 µM,,,,,,,,
Nc1ccccc1NC(=O)c1ccc(NC(=S)NCc2cccc(Cl)c2)cc1,> 2 µM,0.18 µM,5.9 µM,92 µM,2.6 µM,,,,,,,,
Nc1ccccc1NC(=O)c1ccc(CNC(=O)c2cc3cnccc3[nH]2)cc1,> 2 µM,0.084 µM,4 µM,48 µM,1.7 µM,,,,,,,,
Nc1ccccc1NC(=O)c1ccc(NC(=O)/C(Cl)=C(\Cl)c2cccnc2)cc1,> 2 µM,0.67 µM,2.4 µM,13 µM,0.56 µM,,,,,,,,
Nc1ccccc1NC(=O)c1ccc(NC(=S)NCc2ccc(Cl)nc2)cc1,> 2 µM,0.25 µM,6.1 µM,42 µM,19 µM,,,,,,,,
Nc1cccc(CNC(=S)Nc2ccc(C(=O)Nc3ccccc3N)cc2)c1,> 2 µM,0.22 µM,2.8 µM,> 100 µM,3.3 µM,,,,,,,,
CC(C)(C)OC(=O)Nc1ccc(CNC(=O)Nc2ccc(C(=O)Nc3ccccc3N)cc2)cn1,> 2 µM,3.3 µM,100 µM,> 100 µM,100 µM,,,,,,,,
O=C(/C=C/c1cccnc1)NCCCCC1CCN(C(=O)c2ccccc2)CC1 [DAPORINAD],,,1.6 µM,1.3 µM,0.89 µM,,,,,,,,39%
CC(=O)Nc1ccc(C(=O)Nc2ccccc2N)cc1 [TACEDINALINE],> 2 µM,,10 µM,,10 µM,,,,,10.81%,20.75%,3.71%,

# More lines, main results first:
IC50 [1],IC50 (Histone deacetylase 1),IC50 (HCT-116 [2]),IC50 (MDA-MB-231),IC50 (HepG2),half-life [3],Cmax [4],Compound,TGI (HCT-116 [5]),Activity (Mus musculus),Activity (HCT-116 [6]),Activity (HCT-116 [7]),Activity (HCT-116 [8]),inhibition in vivo at 15 mg/kg (HCT-116 [9])
> 2 µM,0.26 µM,11 µM,63 µM,11 µM,,,Cc1ccc(CNC(=S)Nc2ccc(C(=O)Nc3ccccc3N)cc2)cn1,,,,,,
> 2 µM,0.17 µM,5.9 µM,74 µM,2.9 µM,,,Nc1ccccc1NC(=O)c1ccc(NC(=S)NCc2cccc(F)c2)cc1,,,,,,
> 2 µM,0.033 µM,10 µM,> 100 µM,6.1 µM,,,Nc1ccccc1NC(=O)c1ccc(CNC(=O)c2cc3cccnc3[nH]2)cc1,,,,,,
> 2 µM,0.44 µM,15 µM,85 µM,13 µM,,,Nc1ccccc1NC(=O)c1ccc(NC(=S)NCc2cncc(F)c2)cc1,,,,,,
> 2 µM,0.2 µM,27 µM,> 100 µM,14 µM,,,Nc1ccc(CNC(=S)Nc2ccc(C(=O)Nc3ccccc3N)cc2)cn1,,,,,,
> 2 µM,0.28 µM,14 µM,91 µM,13 µM,,,Nc1ccccc1NC(=O)c1ccc(NC(=O)NCc2ccc(F)nc2)cc1,,,,,,
> 2 µM,0.3 µM,6.3 µM,> 100 µM,5.4 µM,,,Nc1ccccc1NC(=O)c1ccc(NC(=S)NCc2ccccc2F)cc1,,,,,,
> 2 µM,0.083 µM,3 µM,40 µM,0.38 µM,,,Nc1ccccc1NC(=O)c1ccc(CNC(=O)c2cc3cnccc3s2)cc1,,,,,,
> 2 µM,0.3 µM,15 µM,> 100 µM,8.8 µM,,,Nc1ccccc1NC(=O)c1ccc(NC(=S)NCc2ccc(F)cc2)cc1,,,,,,
> 2 µM,0.35 µM,9.2 µM,39 µM,7.5 µM,,,Nc1ccccc1NC(=O)c1ccc(NC(=S)NCc2cncc(Br)c2)cc1,,,,,,
0.19 µM,0.18 µM,5.5 µM,41 µM,3.2 µM,,,Nc1ccccc1NC(=O)c1ccc(CCn2cc(-c3cccnc3)nn2)cc1,,,,,,
> 2 µM,0.1 µM,8.4 µM,> 100 µM,5.1 µM,,,Nc1ccccc1NC(=O)c1ccc(NC(=S)NCc2ccc3c(c2)OCO3)cc1,,,,,,
> 2 µM,0.37 µM,10 µM,81 µM,5.2 µM,,,Nc1ccccc1NC(=O)c1ccc(NC(=S)NCc2ccc(F)nc2)cc1,,,,,,
,> 10 µM,41 µM,,5.3 µM,,,O=S(=O)(c1ccc(NC(=S)NCc2cccnc2)cc1)N1CCCCC1,,,29.11%,11.4%,1.62%,
> 2 µM,0.33 µM,7.3 µM,> 100 µM,3.1 µM,,,Nc1ccc(CNC(=O)Nc2ccc(C(=O)Nc3ccccc3N)cc2)cn1,,,,,,
> 2 µM,0.021 µM,5.2 µM,34 µM,2.4 µM,,,Nc1ccccc1NC(=O)c1ccc(NC(=O)NCc2ccc(Cl)nc2)cc1,,,,,,
0.018 µM,0.041 µM,> 100 µM,> 100 µM,8.1 µM,,,Nc1ccccc1NC(=O)c1ccc(Cn2cc(-c3ccc(NC(=O)NCc4cccnc4)cc3)nn2)cc1,,,,,,
> 2 µM,0.046 µM,22 µM,> 100 µM,31 µM,,,Nc1ccccc1NC(=O)c1ccc(NC(=S)NCc2nc3ccccc3[nH]2)cc1,,,,,,
